Test results taken from ChEMBL document CHEMBL4392823, “Potassium channel blocking 1,2-bis(aryl)ethane-1,2-diamines active as antiarrhythmic agents” (Bioorg Med Chem Lett, 2019).

How the values were obtained:
Cytochrome P450 3A4 = Cytochrome P450 3A4 (Homo sapiens, UniProt P08684); assay: Drug metabolism in human hepatocytes assessed as CYP3A4-mediated drug metabolism; assay type: ADME, cell-based
[1] = Intrinsic clearance in human liver microsomes; assay type: ADME, Microsome; conditions: read-out: CLH
[2] = biological target: T1, Potassium voltage-gated channel subfamily A member 5 (Homo sapiens, UniProt P22460); assay: Inhibition of recombinant human Kv1.5 expressed in CHO cells by IonWork high-throughput electrophysiology assay; assay type: cell-based
T1 sequence (P22460 whole entry): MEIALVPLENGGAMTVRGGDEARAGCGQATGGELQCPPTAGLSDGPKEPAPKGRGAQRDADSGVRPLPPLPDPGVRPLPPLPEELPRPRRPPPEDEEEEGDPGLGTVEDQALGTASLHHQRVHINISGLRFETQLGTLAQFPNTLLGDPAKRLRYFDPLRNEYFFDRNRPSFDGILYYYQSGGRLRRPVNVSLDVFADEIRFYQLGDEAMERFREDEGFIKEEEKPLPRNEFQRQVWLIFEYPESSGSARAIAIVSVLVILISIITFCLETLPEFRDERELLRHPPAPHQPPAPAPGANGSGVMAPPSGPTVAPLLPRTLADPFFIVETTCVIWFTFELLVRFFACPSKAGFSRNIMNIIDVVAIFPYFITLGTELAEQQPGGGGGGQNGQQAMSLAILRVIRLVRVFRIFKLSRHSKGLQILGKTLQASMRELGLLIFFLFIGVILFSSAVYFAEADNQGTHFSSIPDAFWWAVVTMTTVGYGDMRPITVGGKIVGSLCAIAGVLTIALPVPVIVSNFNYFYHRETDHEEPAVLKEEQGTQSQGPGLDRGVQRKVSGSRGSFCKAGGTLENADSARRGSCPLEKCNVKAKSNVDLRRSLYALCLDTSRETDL
Procedure, shortened: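 Kv1.5 current recorded in CHO cells by IonWorks HT automated electrophysiology. IC50 is the average of 2 measurements unless n=1 is noted.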

[3] = Dissociation constant, pKa of the compound; assay type: physicochemical
[4] = Lipophilicity, log D of the compound by chromatographic method; assay type: physicochemical
Procedure, shortened: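 Lipophilicity (log D) measured by a chromatographic method.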

[5] = Renal clearance in dog; assay type: ADME, Canis lupus familiaris; conditions: in vivo
[6] = Drug excretion in dog urine; assay type: ADME, Canis lupus familiaris; conditions: read-out: Drug excretion
[7] = Plasma clearance in dog; assay type: ADME, Canis lupus familiaris
[8] = Stability in human liver microsomes assessed as formation of iminium ions; assay type: ADME, Microsome
Cytochrome P450 2D6 = Cytochrome P450 2D6 (Homo sapiens, UniProt P10635); assay: Inhibition of CYP2D6 (unknown origin); assay type: ADME
Cytochrome P450 2D6, sequence (P10635 whole entry): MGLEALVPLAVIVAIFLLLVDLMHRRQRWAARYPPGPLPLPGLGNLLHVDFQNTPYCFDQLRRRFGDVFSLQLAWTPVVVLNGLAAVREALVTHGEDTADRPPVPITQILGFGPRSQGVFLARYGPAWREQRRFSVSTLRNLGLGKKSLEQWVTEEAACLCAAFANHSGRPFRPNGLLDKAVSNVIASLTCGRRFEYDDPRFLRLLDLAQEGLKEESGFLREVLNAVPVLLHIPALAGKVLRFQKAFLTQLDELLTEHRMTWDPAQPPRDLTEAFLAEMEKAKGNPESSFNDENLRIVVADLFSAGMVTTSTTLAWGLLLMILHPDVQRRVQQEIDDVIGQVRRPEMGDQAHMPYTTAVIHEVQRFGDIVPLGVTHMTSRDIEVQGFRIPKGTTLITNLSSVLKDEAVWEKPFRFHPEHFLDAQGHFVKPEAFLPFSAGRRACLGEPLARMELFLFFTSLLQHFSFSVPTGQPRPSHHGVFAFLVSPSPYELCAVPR

[9] = biological target: Potassium voltage-gated channel subfamily E member 1 (Homo sapiens, UniProt P15382); assay: Inhibition of IKs (unknown origin)
[10] = biological target: Voltage-gated inwardly rectifying potassium channel KCNH2 (Homo sapiens, UniProt Q12809); assay: Inhibition of human ERG
Voltage-gated inwardly rectifying potassium channel KCNH2, sequence (Q12809 whole entry): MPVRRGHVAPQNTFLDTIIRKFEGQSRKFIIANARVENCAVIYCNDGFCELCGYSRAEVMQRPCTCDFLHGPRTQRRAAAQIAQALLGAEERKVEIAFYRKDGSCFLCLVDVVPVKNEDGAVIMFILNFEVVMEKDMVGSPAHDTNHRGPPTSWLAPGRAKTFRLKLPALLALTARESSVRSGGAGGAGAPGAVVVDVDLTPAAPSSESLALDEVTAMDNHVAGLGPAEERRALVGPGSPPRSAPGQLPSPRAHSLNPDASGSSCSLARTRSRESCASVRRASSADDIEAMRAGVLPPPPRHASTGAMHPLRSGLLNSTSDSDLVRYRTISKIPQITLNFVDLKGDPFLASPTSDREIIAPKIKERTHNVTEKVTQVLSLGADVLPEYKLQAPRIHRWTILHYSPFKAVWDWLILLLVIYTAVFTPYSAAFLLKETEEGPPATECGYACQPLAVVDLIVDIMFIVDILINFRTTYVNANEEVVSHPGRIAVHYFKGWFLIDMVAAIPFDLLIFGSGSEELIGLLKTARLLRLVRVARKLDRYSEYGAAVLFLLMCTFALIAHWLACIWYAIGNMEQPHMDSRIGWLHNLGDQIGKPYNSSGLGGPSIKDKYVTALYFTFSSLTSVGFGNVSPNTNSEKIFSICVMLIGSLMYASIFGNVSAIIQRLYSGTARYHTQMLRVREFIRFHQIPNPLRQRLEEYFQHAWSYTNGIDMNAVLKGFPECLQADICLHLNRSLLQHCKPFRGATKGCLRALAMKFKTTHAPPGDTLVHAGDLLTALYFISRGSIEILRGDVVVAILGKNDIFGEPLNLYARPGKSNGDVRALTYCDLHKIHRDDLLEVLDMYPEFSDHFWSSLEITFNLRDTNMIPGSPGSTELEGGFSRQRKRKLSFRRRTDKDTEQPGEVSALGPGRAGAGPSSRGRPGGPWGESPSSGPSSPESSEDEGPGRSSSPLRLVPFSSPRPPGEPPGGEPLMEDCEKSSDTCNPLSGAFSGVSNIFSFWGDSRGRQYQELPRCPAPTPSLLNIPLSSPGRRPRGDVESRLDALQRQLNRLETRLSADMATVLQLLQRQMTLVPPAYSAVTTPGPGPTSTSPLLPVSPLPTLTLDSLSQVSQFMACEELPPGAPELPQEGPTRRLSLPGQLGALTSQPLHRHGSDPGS

[11] = biological target: T2, Glutamate [NMDA] receptor (Homo sapiens) (UniProt Q05586+Q12879+Q13224+O15399+O60391+Q14957+Q8TCU5); assay: Inhibition of NMDA receptor phencyclidine binding site (unknown origin) at 10 uM relative to control; assay type: protein-complex assay
[12] = biological target: T2, Glutamate [NMDA] receptor (Homo sapiens); assay: Inhibition of NMDA receptor glycine binding site (unknown origin) at 10 uM relative to control; assay type: protein-complex assay
[13] = biological target: Voltage-dependent L-type calcium channel subunit alpha-1C (Homo sapiens, UniProt Q13936); assay: Inhibition of CaV1.2 (unknown origin)
[14] = biological target: T1, Potassium voltage-gated channel subfamily A member 5; assay: Inhibition of Kv1.5 in human atrial myocytes assessed as blockade of Ikur current; assay type: cell-based
Oryctolagus cuniculus = assay: Antiarrhythmic activity in iv dosed anesthetized rabbit assessed as free compound plasma exposure which prolongs the right atrial effective refractory period by 20 milliseconds measured after 20 mins by electrophysiological analysis; assay type: functional
Procedure, shortened: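 Anesthetized rabbits received increasing intravenous infusions of test compound. Right atrial effective refractory period was measured 20 min after each dose. Value is the free plasma exposure giving a 20 ms RAERP prolongation.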

[15] = biological target: T3, A-type voltage-gated potassium channel KCND3 (Homo sapiens, UniProt Q9UK17); assay: Inhibition of Kv4.3 (unknown origin)
T3 sequence (Q9UK17 whole entry): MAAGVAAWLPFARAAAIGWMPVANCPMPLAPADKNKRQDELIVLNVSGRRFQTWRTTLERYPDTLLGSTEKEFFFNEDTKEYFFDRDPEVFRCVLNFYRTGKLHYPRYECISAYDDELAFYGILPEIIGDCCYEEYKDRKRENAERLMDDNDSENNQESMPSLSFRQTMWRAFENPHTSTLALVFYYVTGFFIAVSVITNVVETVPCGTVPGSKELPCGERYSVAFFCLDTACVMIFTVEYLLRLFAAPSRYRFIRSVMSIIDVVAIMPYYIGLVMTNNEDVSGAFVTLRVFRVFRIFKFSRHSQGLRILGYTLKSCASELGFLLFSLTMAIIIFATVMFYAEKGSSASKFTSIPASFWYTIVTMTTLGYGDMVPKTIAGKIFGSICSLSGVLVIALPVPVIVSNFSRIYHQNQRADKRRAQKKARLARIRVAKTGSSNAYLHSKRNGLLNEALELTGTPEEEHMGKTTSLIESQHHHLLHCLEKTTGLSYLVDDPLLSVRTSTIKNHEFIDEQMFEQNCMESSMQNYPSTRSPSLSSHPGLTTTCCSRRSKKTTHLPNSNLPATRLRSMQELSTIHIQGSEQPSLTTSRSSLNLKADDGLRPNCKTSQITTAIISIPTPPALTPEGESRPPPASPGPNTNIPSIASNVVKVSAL

[16] = biological target: T4, G protein-activated inward rectifier potassium channel 1 (Homo sapiens, UniProt P48549); assay: Inhibition of Kir3.1 (unknown origin)
T4 sequence (P48549 whole entry): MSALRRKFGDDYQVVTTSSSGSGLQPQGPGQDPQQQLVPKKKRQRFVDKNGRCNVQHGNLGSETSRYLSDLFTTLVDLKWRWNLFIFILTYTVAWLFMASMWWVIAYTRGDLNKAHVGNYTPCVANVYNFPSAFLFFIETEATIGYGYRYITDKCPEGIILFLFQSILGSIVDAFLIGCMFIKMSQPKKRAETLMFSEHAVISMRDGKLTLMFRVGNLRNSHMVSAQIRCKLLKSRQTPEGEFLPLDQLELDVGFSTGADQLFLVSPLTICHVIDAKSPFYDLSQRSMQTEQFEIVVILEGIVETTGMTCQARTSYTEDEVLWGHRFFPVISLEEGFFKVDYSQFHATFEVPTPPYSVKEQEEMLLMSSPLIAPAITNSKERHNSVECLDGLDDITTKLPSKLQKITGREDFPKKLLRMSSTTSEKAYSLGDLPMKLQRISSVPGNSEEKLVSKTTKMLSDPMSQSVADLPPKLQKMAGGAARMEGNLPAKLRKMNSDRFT

Canis familiaris = species on record: Canis familiaris; assay: Antiarrhythmic activity in rapid atrial pacing dog model of atrial fibrillation assessed as unbound plasma concentration required to convert atrial fibrillation to sinus rhythm; assay type: functional, Canis lupus familiaris
Procedure, shortened: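 Rapid atrial pacing dog model of AF (n=12). Read-out was conversion of AF to sinus rhythm, with the unbound plasma concentration at conversion reported as mean ± spread.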

[17] = Free drug level in rat brain at 2 umol/kg/hr administered for 4 hrs; assay type: ADME, tissue-based; conditions: in vivo
Procedure, shortened: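 Rats received a continuous intravenous infusion at 2 μmol/kg/h for 4 h. Total brain and plasma concentrations were measured at steady state. Free levels were calculated from measured unbound fractions in brain and plasma, and free brain exposure was expressed relative to free plasma exposure.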

[18] = biological target: Sodium channel protein type 5 subunit alpha (Homo sapiens, UniProt Q14524); assay: Inhibition of Nav1.5 (unknown origin)
Sodium channel protein type 5 subunit alpha, sequence (Q14524 whole entry): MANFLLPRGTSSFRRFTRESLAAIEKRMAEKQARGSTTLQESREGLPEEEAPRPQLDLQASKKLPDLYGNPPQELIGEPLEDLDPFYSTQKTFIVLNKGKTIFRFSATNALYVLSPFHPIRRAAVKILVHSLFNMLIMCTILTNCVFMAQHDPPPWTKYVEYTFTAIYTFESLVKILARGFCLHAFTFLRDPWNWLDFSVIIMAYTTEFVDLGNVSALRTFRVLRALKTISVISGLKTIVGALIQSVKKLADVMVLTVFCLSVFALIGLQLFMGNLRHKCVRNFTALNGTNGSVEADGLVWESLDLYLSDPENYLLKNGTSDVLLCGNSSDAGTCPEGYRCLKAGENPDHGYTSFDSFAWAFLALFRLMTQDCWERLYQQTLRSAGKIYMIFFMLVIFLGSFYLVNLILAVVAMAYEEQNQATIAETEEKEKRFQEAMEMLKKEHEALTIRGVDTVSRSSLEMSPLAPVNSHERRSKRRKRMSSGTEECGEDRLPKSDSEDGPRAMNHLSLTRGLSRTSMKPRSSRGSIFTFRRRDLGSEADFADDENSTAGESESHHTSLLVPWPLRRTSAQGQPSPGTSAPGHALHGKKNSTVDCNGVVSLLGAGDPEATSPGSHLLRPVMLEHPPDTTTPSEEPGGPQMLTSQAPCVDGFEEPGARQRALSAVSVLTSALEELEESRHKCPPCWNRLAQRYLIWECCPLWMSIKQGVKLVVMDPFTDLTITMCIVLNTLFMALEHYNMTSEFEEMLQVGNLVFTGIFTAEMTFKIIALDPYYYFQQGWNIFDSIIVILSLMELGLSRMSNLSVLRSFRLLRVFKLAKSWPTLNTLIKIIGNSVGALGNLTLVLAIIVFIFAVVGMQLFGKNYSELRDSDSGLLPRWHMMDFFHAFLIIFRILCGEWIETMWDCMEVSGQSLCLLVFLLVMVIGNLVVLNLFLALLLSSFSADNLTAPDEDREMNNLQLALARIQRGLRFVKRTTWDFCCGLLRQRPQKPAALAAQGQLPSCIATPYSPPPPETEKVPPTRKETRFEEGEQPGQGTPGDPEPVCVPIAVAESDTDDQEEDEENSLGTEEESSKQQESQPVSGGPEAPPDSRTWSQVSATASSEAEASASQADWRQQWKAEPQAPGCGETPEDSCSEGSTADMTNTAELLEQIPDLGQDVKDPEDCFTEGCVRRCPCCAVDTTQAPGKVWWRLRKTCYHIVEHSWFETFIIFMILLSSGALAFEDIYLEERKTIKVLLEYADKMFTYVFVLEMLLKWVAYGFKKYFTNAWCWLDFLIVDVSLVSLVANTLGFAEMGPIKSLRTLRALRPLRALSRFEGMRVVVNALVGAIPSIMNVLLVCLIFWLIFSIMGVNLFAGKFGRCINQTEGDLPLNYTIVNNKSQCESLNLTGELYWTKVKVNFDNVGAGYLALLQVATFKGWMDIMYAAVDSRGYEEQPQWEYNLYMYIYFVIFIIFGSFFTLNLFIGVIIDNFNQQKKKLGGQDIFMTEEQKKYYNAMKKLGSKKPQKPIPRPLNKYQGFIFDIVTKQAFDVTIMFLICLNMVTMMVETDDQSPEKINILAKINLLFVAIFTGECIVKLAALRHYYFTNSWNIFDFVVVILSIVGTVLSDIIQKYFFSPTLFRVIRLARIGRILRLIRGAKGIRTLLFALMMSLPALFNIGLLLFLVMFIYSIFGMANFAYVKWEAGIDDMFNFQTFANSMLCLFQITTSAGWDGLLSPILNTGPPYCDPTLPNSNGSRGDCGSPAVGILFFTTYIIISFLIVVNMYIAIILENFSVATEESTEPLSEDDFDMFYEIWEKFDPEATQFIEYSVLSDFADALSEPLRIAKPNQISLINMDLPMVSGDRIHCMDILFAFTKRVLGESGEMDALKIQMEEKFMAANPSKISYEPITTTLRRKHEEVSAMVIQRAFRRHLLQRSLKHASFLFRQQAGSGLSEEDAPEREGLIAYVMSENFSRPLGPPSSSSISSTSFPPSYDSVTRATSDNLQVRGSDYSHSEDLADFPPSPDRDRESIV

[19] = biological target: T5, G protein-activated inward rectifier potassium channel 4 (Homo sapiens, UniProt P48544); assay: Inhibition of Kir3.4 (unknown origin)
T5 sequence (P48544 whole entry): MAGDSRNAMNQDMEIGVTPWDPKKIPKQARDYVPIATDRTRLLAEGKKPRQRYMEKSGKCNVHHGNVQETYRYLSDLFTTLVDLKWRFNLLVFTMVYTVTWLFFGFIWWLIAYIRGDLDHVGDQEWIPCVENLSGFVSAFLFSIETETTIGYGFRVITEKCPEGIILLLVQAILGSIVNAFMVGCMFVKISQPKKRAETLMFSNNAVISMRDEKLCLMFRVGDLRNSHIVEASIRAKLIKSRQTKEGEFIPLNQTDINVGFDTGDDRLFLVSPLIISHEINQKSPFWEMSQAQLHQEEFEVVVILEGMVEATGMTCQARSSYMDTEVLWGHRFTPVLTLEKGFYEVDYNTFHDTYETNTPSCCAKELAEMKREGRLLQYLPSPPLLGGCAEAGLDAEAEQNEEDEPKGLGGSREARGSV

hERG (KCNH2) = hERG (KCNH2) (Homo sapiens, UniProt Q12809); assay: Inhibition of human ERG at 33 uM relative to control
[20] = Cardiotoxicity in dog assessed as blockade of sodium channel by measuring changes in ECG at higher dose; assay type: toxicity, Canis lupus familiaris; conditions: in vivo

Cytochrome P450 3A4, sequence (P08684 whole entry): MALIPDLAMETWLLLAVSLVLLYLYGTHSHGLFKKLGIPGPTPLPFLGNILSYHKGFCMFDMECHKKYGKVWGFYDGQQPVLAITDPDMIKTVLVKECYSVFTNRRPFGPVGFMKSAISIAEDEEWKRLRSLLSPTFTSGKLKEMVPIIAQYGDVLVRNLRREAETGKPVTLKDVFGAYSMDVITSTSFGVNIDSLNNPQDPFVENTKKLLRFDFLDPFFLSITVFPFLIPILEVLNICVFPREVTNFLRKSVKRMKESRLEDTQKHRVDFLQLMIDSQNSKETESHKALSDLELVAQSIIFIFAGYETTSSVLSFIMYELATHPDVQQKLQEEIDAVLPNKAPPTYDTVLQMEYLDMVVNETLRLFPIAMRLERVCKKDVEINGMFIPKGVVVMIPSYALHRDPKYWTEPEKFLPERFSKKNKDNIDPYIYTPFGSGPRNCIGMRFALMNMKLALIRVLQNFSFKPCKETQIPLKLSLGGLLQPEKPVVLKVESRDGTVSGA

c1ccc([C@H]([C@H](c2ccccn2)N2CCCCC2)N2CCCCC2)nc1
Drug metabolism (Cytochrome P450 3A4): Metabolite_Detected | microsomal CLint [1]: 412 µL/min/mg | IC50 [2]: 1.4 µM | pKa [3]: 8.7 | chromatographic logD [4]: 4.6

CCCN(CC)[C@H](c1ccccn1)[C@@H](c1ccccn1)N(CCOC)C[C@H](C)CO
IC50 [2]: 10 µM | CL renal [5]: 2.7 mL/min/kg | dose excreted [6]: 11% | clearance [7]: 25 mL/min/kg

CCCN(CC)[C@H](c1ccccn1)[C@@H](c1ccccn1)N(CC)CCC
Stability [8]: Stable | IC50 (Cytochrome P450 2D6): 5.4 µM | Drug metabolism (Cytochrome P450 3A4): Metabolite_Detected | microsomal CLint [1]: 23 µL/min/mg | IC50 [2]: 3.2 µM | IC50 [9]: 60 µM | IC50 [10]: > 33 µM | CL renal [5]: 0.7 mL/min/kg | dose excreted [6]: 6.9% | chromatographic logD [4]: 3.3 | clearance [7]: 16 mL/min/kg

c1ccc([C@H]([C@@H](c2ccccc2)N2CCCCC2)N2CCCCC2)cc1
Stability [8]: Unstable | IC50 (Cytochrome P450 2D6): 0.13 µM | Drug metabolism (Cytochrome P450 3A4): Metabolite_Detected | microsomal CLint [1]: 14 µL/min/mg | IC50 [2]: 0.41 µM | IC50 [9]: 1.4 µM | IC50 [10]: > 33 µM | chromatographic logD [4]: 4

CCCN(CCC)[C@H](c1ccccn1)[C@@H](c1ccccn1)N(CCC)C[C@H](O)CO
inhibition [11]: 14% | inhibition [12]: 13% | IC50 [13]: > 33 µM | IC50 [2]: 1.7 µM | IC50 [14]: 0.06 µM | Cp(f) (Oryctolagus cuniculus): 0.15 µM | IC50 [9]: > 33 µM | IC50 [15]: 11 µM | IC50 [10]: > 33 µM | IC50 [16]: 4.1 µM | CL renal [5]: 0.19 mL/min/kg | dose excreted [6]: 5.1% | Cp(f) (Canis familiaris): 0.48 µM | clearance [7]: 6.1 mL/min/kg | Drug uptake(free) [17]: 4% | IC50 [18]: 19 µM | IC50 [19]: 4.1 µM | inhibition at 33 µM (hERG (KCNH2)): 37%

COCCN(C[C@H](C)O)[C@H](c1ccccn1)[C@@H](c1ccccn1)N1C2CCC1CC(OC)C2 (stereo not given in full)
IC50 [2]: 5.6 µM | CL renal [5]: 7.1 mL/min/kg | dose excreted [6]: 28% | clearance [7]: 25 mL/min/kg

CCCN(CC)[C@@H](c1ccccn1)[C@H](c1cccc(C#N)c1)N(CCOC)C[C@@H](C)CO
IC50 [2]: 7.3 µM | IC50 [14]: 0.26 µM | CL renal [5]: 1.8 mL/min/kg | dose excreted [6]: 4.7% | clearance [7]: 37 mL/min/kg

CCCN(CCC)[C@H](c1ccccn1)[C@@H](c1ccccn1)N(CCOC)C[C@H](C)O
IC50 [2]: 2.7 µM | Cp(f) (Oryctolagus cuniculus): 0.22 µM | CL renal [5]: 2.5 mL/min/kg | dose excreted [6]: 11% | clearance [7]: 21 mL/min/kg

c1ccc([C@H]([C@@H](c2ccccn2)N2CCCCC2)N2CCCCC2)nc1
IC50 (Cytochrome P450 2D6): > 20 µM | Drug metabolism (Cytochrome P450 3A4): Metabolite_Detected | microsomal CLint [1]: < 5 µL/min/mg | IC50 [2]: 2.2 µM | IC50 [9]: 17 µM | pKa [3]: 10.4 | IC50 [10]: > 33 µM | chromatographic logD [4]: 2.2

CCCN(CCC)[C@H](c1ccccn1)[C@@H](c1ccccn1)N(C[C@@H](C)O)C[C@@H](C)O
IC50 [2]: 2.1 µM | Cp(f) (Oryctolagus cuniculus): 0.29 µM | CL renal [5]: 5.5 mL/min/kg | dose excreted [6]: 19% | clearance [7]: 16 mL/min/kg

CCCN(CC)[C@H](c1ccccn1)[C@@H](c1cccc(C#N)c1)N(CCOC)C[C@H](C)CO
IC50 [2]: 4.8 µM | IC50 [14]: 0.39 µM | CL renal [5]: 2.1 mL/min/kg | dose excreted [6]: 4.4% | clearance [7]: 44 mL/min/kg

CCCN(C[C@H](C)O)[C@H](c1ccccn1)[C@@H](c1ccccn1)N1C2CCCC1CC2
Activity [20]: Toxic | IC50 [2]: 3.4 µM | Cp(f) (Oryctolagus cuniculus): 0.057 µM | CL renal [5]: 0.3 mL/min/kg | dose excreted [6]: 12% | clearance [7]: 3 mL/min/kg

c1ccc([C@@H]([C@H](c2ccccn2)N2CCCCC2)N2CCCCC2)nc1
Drug metabolism (Cytochrome P450 3A4): Metabolite_Detected | microsomal CLint [1]: < 5 µL/min/mg | IC50 [2]: 4.8 µM | pKa [3]: 10.4 | chromatographic logD [4]: 2.2

CCCN(CCC)[C@H](c1ccccn1)[C@@H](c1ccccn1)N(CCC)CCC
IC50 (Cytochrome P450 2D6): > 20 µM | Drug metabolism (Cytochrome P450 3A4): Metabolite_Detected | microsomal CLint [1]: 58 µL/min/mg | IC50 [2]: 0.22 µM | IC50 [9]: > 33 µM | chromatographic logD [4]: 4.6
